Source: ChEMBL document CHEMBL4609986 (Bioorg Med Chem, 2020)
pEC50: −log10 of the molar value.

Tests used:
[1] = molecular target: T1, Tyrosine-protein kinase ABL1 (Homo sapiens, UniProt P00519); assay: Inhibition of wild-type human non-phosphorylated ABL1 (S229 to K512 residues) expressed in mammalian expression system assessed as residual activity at 500 nM by Kinomescan method relative to control
Summary of the method: (§1)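 Kinase panel of 468 kinases, scored as residual activity at 100 nM or 500 nM test compound.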

AURKB (Aurora kinase B) [2] = molecular target: T2, AURKB (Aurora kinase B) (Homo sapiens, UniProt Q96GD4); assay: Inhibition of AURKB in human HEK293T cells assessed as reduction in cell viability at 90 to 270 nM measured after 48 hrs in presence of 40 nM MLN-8054 relative to control; format: cell-based, HEK-293T
T2 sequence (Q96GD4 whole entry): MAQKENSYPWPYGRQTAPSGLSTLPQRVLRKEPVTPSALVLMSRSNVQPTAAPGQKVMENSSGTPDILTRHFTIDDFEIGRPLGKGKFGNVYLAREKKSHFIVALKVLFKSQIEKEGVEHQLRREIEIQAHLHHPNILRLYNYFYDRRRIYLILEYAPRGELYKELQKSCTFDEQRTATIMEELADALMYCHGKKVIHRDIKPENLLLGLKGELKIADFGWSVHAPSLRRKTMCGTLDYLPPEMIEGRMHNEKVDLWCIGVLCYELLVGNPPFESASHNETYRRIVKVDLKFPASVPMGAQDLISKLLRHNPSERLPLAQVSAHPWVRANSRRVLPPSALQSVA
Summary of the method: (§2)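 HEK293T cells treated 48 h with the compound alone or combined with a second kinase inhibitor at the stated level, then fixed, stained and counted. Cell number expressed as a percentage of untreated wells; n = 4-16.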

[3] = molecular target: Maternal embryonic leucine zipper kinase (Homo sapiens, UniProt Q14680); assay: Inhibition of wild-type human full length MELK (M1 to V651 residues) expressed in bacterial expression system assessed as residual activity at 500 nM by Kinomescan method relative to control; summary of the method: as §1
Maternal embryonic leucine zipper kinase, sequence (Q14680 whole entry, looked up, the tested form may be a part): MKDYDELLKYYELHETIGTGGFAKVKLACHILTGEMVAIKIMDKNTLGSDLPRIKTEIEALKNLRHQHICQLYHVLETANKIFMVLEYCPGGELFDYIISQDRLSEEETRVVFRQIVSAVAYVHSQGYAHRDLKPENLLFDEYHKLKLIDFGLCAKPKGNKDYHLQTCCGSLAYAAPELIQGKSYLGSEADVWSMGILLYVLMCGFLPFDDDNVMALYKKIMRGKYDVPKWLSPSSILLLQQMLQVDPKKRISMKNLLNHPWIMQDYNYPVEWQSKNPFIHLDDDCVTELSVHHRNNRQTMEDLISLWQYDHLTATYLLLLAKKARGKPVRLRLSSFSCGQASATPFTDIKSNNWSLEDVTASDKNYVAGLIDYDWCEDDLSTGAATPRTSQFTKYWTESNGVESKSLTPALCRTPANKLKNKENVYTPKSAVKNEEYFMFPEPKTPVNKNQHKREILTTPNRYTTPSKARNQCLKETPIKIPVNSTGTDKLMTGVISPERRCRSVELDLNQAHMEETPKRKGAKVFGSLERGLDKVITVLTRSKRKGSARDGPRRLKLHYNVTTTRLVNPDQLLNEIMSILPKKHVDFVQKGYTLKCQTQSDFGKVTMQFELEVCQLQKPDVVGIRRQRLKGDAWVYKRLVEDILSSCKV

AURKB (Aurora kinase B) [4] = molecular target: T2, AURKB (Aurora kinase B); assay: Inhibition of AURKB in human HEK293T cells assessed as reduction in cell viability at 270 nM measured after 48 hrs in presence of 3 uM MK-5108 relative to control; format: cell-based, HEK-293T; summary of the method: as §2
[5] = molecular target: Dual specificity mitogen-activated protein kinase kinase 1 (Homo sapiens) (UniProt Q02750); assay: Inhibition of wild-type human full length MEK1 (M1 to V393 residues) expressed in mammalian expression system assessed as residual activity at 500 nM by Kinomescan method relative to control; summary of the method: as §1
Dual specificity mitogen-activated protein kinase kinase 1 (Homo sapiens), sequence (Q02750 whole entry, the tested form may be a part): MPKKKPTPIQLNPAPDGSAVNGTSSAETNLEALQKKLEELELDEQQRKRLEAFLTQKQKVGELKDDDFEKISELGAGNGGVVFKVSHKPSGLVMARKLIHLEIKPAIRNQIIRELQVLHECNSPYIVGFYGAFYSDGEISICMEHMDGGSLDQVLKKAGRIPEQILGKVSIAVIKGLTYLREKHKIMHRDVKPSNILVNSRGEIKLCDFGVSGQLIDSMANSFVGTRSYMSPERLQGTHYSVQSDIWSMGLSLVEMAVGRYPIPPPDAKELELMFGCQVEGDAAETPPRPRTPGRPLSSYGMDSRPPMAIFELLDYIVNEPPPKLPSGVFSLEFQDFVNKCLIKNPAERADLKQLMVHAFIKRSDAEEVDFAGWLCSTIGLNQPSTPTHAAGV

HEK-293T = assay: Cytotoxicity against human HEK293T cells transfected with DYRK1A co-tranfected with Renilla plasmid, pGL3-NFAT and NFATc1 assessed as reduction in luciferase activity by measuring cell number; format: cell-based; conditions: hek-293t
Summary of the method: (§3)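 HEK293T cells transfected with PEI using DYRK1A, Renilla plasmid, IL-2-based pGL3-NFAT firefly reporter and NFATc1. Next day the same transfected population was split into 96-well plates; 6 h later cells were treated for 48 h (11-point dose curve, n = 4), then lysed. EC50 from firefly/Renilla ratio, 4-parameter agonist fit. CC50 from loss of constitutive Renilla signal, 4-parameter inhibitor fit.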

[6] = molecular target: Dual specificity mitogen-activated protein kinase kinase 2 (Homo sapiens) (UniProt P36507); assay: Inhibition of wild-type human full length MEK2 (M1 to V400 residues) expressed in mammalian expression system assessed as residual activity at 500 nM by Kinomescan method relative to control; summary of the method: as §1
Dual specificity mitogen-activated protein kinase kinase 2 (Homo sapiens), sequence (P36507 whole entry, the tested form may be a part): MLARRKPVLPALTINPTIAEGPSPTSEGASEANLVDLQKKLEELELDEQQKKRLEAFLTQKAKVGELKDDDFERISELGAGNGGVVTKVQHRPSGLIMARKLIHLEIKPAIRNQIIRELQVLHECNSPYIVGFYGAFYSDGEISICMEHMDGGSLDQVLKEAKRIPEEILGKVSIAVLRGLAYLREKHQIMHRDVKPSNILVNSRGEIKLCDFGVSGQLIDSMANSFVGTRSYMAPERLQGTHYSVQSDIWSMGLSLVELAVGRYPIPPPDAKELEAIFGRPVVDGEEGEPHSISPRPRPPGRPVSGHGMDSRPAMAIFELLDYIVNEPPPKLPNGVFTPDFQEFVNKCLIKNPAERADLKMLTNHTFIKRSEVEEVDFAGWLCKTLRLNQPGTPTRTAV

[7] = molecular target: T3, Dual specificity tyrosine-phosphorylation-regulated kinase 1A (Homo sapiens, UniProt Q13627); assay: Inhibition of DYRK1A in human pancreatic islets assessed as induction of pancreatic beta-cells replication measured after 48 hrs by Hoechst 33342 staining based analysis
Summary of the method: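 Human islets (85-95% purity) rested 12 h in low-glucose DMEM with 10% FBS and 20 nM exendin-4. Dispersed to single cells and plated on 804G-conditioned-matrix 384-well plates for 48 h. Treated 48 h, then fixed with 4% PFA. Stained with anti-insulin, anti-Ki-67 and 4 μM Hoechst 33342; Ki67+Insulin+/Insulin+ scored by high-content imaging against per-plate cutoffs.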

AURKB (Aurora kinase B) [8] = molecular target: T2, AURKB (Aurora kinase B); assay: Inhibition of AURKB in human HEK293T cells assessed as reduction in cell viability at 30 nM measured after 48 hrs in presence of 3 uM MK-5108 relative to control; format: cell-based, HEK-293T; summary of the method: as §2
[9] = Selectivity index, ratio of CC50 for mouse R7T1 cells assessed as reduction in cell viability measured after 48 hrs by Hoechst 33342 staining based analysis to MEC for inhibition of DYRK1A in human pancreatic islets assessed as induction of pancreatic beta-cells replication measured after 48 hrs by Hoechst 33342 staining based analysis
[10] = molecular target: T1, Tyrosine-protein kinase ABL1; assay: Inhibition of ABL1 in human HEK293T cells assessed as cell death at 30 to 270 nM measured after 48 hrs in presence of 1 uM imatinib; format: cell-based; conditions: hek-293t, 0.27 µM, in the assay text read “3 uM imatinib” for “1 uM imatinib”; summary of the method: as §2
[11] = molecular target: T1, Tyrosine-protein kinase ABL1; assay: Inhibition of wild-type human phosphorylated ABL1 (S229 to K512 residues) expressed in mammalian expression system assessed as residual activity at 500 nM by Kinomescan method relative to control; summary of the method: as §1
AURKB (Aurora kinase B) [12] = molecular target: T2, AURKB (Aurora kinase B); assay: Inhibition of AURKB in human HEK293T cells assessed as reduction in cell viability at 90 nM measured after 48 hrs in presence of 3 uM MK-5108 relative to control; format: cell-based, HEK-293T; summary of the method: as §2
Homo sapiens = species on record: Homo sapiens; assay: Selectivity index, ratio of CC50 for human HEK293T cells transfected with DYRK1A co-tranfected with Renilla plasmid, pGL3-NFAT and NFATc1 assessed as reduction in luciferase activity by measuring cell number to EC50 for human DYRK1A transfected in HEK293T cells co-transfected with Renilla plasmid, pGL3-NFAT and NFATc1 assessed as derepression of NFAT-dependent luciferase activity measured after 48 hrs by luciferase assay; format: cell-based; summary of the method: as §3
[13] = molecular target: T3, Dual specificity tyrosine-phosphorylation-regulated kinase 1A; assay: Inhibition of human DYRK1A transfected in HEK293T cells co-transfected with Renilla plasmid, pGL3-NFAT and NFATc1 assessed as derepression of NFAT-dependent luciferase activity measured after 48 hrs by luciferase assay; format: cell-based, HEK-293T; summary of the method: as §3
Aurora kinase B [14] = molecular target: T4, Aurora kinase B (Homo sapiens, UniProt Q96GD4); assay: Inhibition of AURKB in human HEK293T cells assessed as reduction in cell viability at 30 to 70 nM measured after 48 hrs; format: cell-based; conditions: hek-293t, 0.27 µM, in the assay text read “30 to 270 nM” for “30 to 70 nM”; summary of the method: as §2
T4 sequence (Q96GD4 whole entry): as the sequence (Q96GD4 whole entry) above

[15] = Cytotoxicity against mouse R7T1 cells assessed as reduction in cell viability measured after 48 hrs by Hoechst 33342 staining based analysis
Summary of the method: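 Mouse R7T1 β-cells cultured in high-glucose DMEM with 10% FBS, doxycycline and pyruvate, plated at 25,000 cells/well. Treated in quadruplicate 6 h later (0.169–10,000 nM) for 48 h. Cells fixed in paraformaldehyde and stained with 4 μM Hoechst 33342; nuclei counted by high-content imaging.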

Aurora kinase B [16] = molecular target: T4, Aurora kinase B; assay: Inhibition of wild-type human partial length AURKB (D25 to A303 residues) expressed in mammalian expression system assessed as residual activity at 500 nM by Kinomescan method relative to control; summary of the method: as §1
[17] = molecular target: T3, Dual specificity tyrosine-phosphorylation-regulated kinase 1A; assay: Inhibition of wild-type human partial length DYRK1A (H129 to S509 residues) expressed in mammalian expression system assessed as residual activity at 500 nM by Kinomescan method relative to control; summary of the method: as §1
[18] = molecular target: T5, Aurora kinase A (Homo sapiens) (UniProt O14965); assay: Inhibition of wild-type human partial length AURKA (E122 to K401 residues) expressed in mammalian expression system assessed as residual activity at 500 nM by Kinomescan method relative to control; summary of the method: as §1
T5 sequence (whole entry): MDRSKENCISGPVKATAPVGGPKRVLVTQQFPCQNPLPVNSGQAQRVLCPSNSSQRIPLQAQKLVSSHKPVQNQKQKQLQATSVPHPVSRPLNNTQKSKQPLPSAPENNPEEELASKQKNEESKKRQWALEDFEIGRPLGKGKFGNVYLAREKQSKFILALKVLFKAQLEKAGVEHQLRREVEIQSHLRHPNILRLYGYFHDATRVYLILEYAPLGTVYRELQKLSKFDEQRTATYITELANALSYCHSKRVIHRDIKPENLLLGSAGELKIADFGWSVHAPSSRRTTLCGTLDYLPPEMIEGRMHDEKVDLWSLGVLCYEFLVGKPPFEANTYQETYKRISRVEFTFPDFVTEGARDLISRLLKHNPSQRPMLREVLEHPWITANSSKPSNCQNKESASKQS

Aurora kinase B [19] = molecular target: T4, Aurora kinase B; assay: Inhibition of AURKB in human HEK293T cells assessed as reduction in cell viability at 270 nM measured after 48 hrs in presence of 10 uM TAK-733; format: cell-based; conditions: hek-293t, 0.27 µM; summary of the method: as §2
AURKB (Aurora kinase B) [20] = molecular target: T2, AURKB (Aurora kinase B); assay: Inhibition of AURKB in human HEK293T cells assessed as reduction in cell viability at 90 to 270 nM measured after 48 hrs in presence of 40 nM AZD-1152-HQPA relative to control; format: cell-based, HEK-293T; summary of the method: as §2
[21] = Apparent permeability in human Caco2 cells measured after 2 hrs by LC-MS/MS analysis; format: ADME, cell-based, Caco-2; conditions: Caco-2
Summary of the method: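 Caco-2 monolayers grown on polycarbonate filter inserts (5 × 10⁵ cells/well seeded) and differentiated 21 ± 4 days. Transport run in HBSS with 25 mM HEPES, pH 7.4, 37 °C; compound added donor side. Receiver sampled over 2 h, donor at 0 and 2 h; LC-MS/MS with internal standard. Papp = (dC_rec/dt)/(A × C0,donor) × 10^6.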

[22] = molecular target: T1, Tyrosine-protein kinase ABL1; assay: Inhibition of ABL1 in human HEK293T cells assessed as cell death at 30 to 270 nM measured after 48 hrs in presence of 1 uM dasatinib; format: cell-based; conditions: hek-293t, 0.27 µM; summary of the method: as §2
[23] = Half life in human liver microsomes at 1 uM preincubated for 10 mins followed by NADPH addition and measured up to 40 mins by LC-MS/MS analysis; format: ADME, Microsome
Summary of the method: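 Human or mouse liver microsomes, each run separately, in 100 mM KxPO4 pH 7.4 with 10 mM MgCl2 and 1 μM test compound. Pre-incubated 10 min at 37 °C, then started with 1 mM NADPH. Quenched in acetonitrile stop solution at 0, 10, 20 and 40 min, centrifuged, diluted and analysed by LC-MS/MS.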

T1 sequence (P00519 whole entry, the tested form may be a part): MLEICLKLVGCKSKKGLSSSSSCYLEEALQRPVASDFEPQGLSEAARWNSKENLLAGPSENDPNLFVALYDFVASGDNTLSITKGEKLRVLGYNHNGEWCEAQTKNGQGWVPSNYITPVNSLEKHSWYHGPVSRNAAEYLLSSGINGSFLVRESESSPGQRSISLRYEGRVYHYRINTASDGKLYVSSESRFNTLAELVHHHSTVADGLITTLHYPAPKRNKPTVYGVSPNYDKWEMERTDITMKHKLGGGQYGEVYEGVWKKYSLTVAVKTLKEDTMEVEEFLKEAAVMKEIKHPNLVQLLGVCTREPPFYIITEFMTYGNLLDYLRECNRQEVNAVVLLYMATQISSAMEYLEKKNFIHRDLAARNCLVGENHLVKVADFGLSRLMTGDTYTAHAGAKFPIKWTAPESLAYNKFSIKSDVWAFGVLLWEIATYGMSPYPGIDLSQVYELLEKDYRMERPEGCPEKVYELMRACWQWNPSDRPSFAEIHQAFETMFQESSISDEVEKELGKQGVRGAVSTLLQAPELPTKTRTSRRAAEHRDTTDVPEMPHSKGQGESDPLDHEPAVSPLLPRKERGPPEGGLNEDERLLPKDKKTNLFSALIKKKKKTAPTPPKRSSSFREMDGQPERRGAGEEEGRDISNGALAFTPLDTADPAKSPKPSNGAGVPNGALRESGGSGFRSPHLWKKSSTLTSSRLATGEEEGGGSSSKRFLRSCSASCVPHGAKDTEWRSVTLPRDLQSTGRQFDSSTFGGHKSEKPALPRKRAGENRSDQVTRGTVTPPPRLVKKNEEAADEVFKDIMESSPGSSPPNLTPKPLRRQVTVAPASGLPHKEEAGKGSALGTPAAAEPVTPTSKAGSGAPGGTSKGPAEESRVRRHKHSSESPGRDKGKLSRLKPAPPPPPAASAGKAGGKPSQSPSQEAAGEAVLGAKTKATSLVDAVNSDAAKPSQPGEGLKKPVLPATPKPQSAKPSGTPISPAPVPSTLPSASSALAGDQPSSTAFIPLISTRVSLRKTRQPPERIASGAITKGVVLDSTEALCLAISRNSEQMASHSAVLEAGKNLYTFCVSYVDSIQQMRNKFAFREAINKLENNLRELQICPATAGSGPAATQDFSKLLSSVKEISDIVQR

Activity [1]: 43%
Activity [3]: 4.7%
Activity [5]: 69%
Activity [6]: 55%
MEC [7]: 27 nM
Activity [11]: 43%
pEC50 [13]: 6.65
Activity (Aurora kinase B [16]): 67%
Activity [17]: 0%
Activity [18]: 97%
Papp at 2 h [21]: 4.03 ×10⁻⁶ cm/s
t1/2 [23]: 32 min
Structure (SMILES): CCOC(=O)c1cnc2ccc(-c3ccncc3)nc2c1N[C@H]1CC[C@H](CN(C)C)CC1
inhibition at 48 h, up to 0.27 µM (AURKB (Aurora kinase B) [2]): 50%
inhibition at 48 h, 0.27 µM (AURKB (Aurora kinase B) [4]): 34%
CC50 (HEK-293T): 8.05 µM
inhibition at 48 h, 0.03 µM (AURKB (Aurora kinase B) [8]): 31%
Selectivity Index [9]: 143
inhibition (INH) [10]: Not Active
inhibition at 48 h, 0.09 µM (AURKB (Aurora kinase B) [12]): 36%
Ratio CC50/EC50 (Homo sapiens): 36
inhibition (INH) (Aurora kinase B [14]): Not Active
CC50 [15]: 3.86 µM
inhibition (INH) (Aurora kinase B [19]): Not Active
inhibition at 48 h, up to 0.27 µM (AURKB (Aurora kinase B) [20]): 67%
inhibition (INH) [22]: Not Active
